The values that follow come from ChEMBL document CHEMBL4251545, “Design and synthesis of cenocladamide analogues and their evaluation against breast cancer cell lines” (Medchemcomm, 2017).

pIC50: −log10 of the molar value. Active and inactive are the calls of the source. The rule behind the calls is not given here.

Data set [1] has as its system MDA-MB-231. The data set can be described thus: Antiproliferative activity against human MDA-MB-231 cells at 20 uM after 3 days by DAPI staining-based fluorescence microscopic method relative to control. It counts as functional. The gist of the method: (§1)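 Controls were 0.5% DMSO (negative) and 1 μM doxorubicin (positive). Cells were fixed in 3.7% formaldehyde, stained with 0.4 μg mL–1 DAPI, and nuclei counted by automated fluorescence microscopy. Proliferation % and cell-loss % were calculated against a 24 h cell count and the DMSO 72 h count.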

The test system of data set [2] is MDA-MB-231. The data set is described as follows: Cytotoxicity against human MDA-MB-231 cells by MitoTracker Deep Red staining-based fluorescence microscopic method. In kind it is functional, cell-based. Put shortly:
(§2)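 Stained 60 min with 1 μg mL–1 Hoechst 33342 and 300 nM MitoTracker Deep Red in RPMI/10% FBS, then imaged by automated fluorescence microscopy. Mitochondrial mass taken as mean cytoplasmic MitoTracker intensity. Nuclear fragmentation index from an apoptosis image-analysis module.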

The subject of data set [3] is MDA-MB-231. The data set can be described thus: Induction of reactive oxygen species generation in human MDA-MB-231 cells at 20 uM after 24 hrs by H2DCFDA dye-based fluorescence microscopic method. In kind it is functional, cell-based. Put shortly: (§3)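 MDA-MB-231 cells were exposed for 3 or 24 h, with or without 3 mM N-acetyl-L-cysteine. Intracellular ROS was probed with 10 μM H2DCFDA for 30 min at 37 °C. After a PBS wash, fluorescence intensity was quantified by automated fluorescence microscopy. Cells were grown at 37 °C, 5% CO2.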

Data set [4] concerns MDA-MB-231. The data set can be described thus: Induction of nuclear morphological changes in human MDA-MB-231 cells assessed as nuclear fragmentation by Hoechst 33342 staining-based fluorescence microscopic method. In kind it is functional, cell-based. The gist of the method: as §2
For data set [5], the system named is MDA-MB-231. The data set can be described thus: Induction of reactive oxygen species generation in human MDA-MB-231 cells at 6 uM after 24 hrs by H2DCFDA dye-based fluorescence microscopic method. In kind it is functional, cell-based. To be noted: 20 uM, in the assay text read “at 20 uM” for “at 6 uM”. The gist of the method: as §3
In data set [6] the test system is MDA-MB-231. The data set can be described thus: Induction of reactive oxygen species generation in human MDA-MB-231 cells at 6 uM after 3 hrs in presence of N-acetyl-L-cysteine by H2DCFDA dye-based fluorescence microscopic method. In kind it is functional, cell-based. To be noted: 20 uM, in the assay text read “at 20 uM” for “at 6 uM”. Put shortly: as §3
Data set [7] relates to MDA-MB-468. The data set can be described thus: Cytotoxicity against human MDA-MB-468 cells at 20 uM after 3 days by DAPI staining-based fluorescence microscopic method relative to control. In kind it is functional.
Data set [8] relates to BT-549. The data set can be described thus: Cytotoxicity against human BT549 cells at 20 uM after 3 days by DAPI staining-based fluorescence microscopic method relative to control. In kind it is functional.
Data set [9] has as its system MDA-MB-231. The data set is described as follows: Cell cycle arrest in human MDA-MB-231 cells assessed as accumulation at S phase at 25 uM after 72 hrs by EdU incorporation-based fluorescence microscopic method. In kind it is functional. Put shortly:
(§4)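 Cells exposed 72 h to 0.2–25 μM, then pulsed 30 min with 30 μM EdU. Fixed in 3.7% paraformaldehyde, permeabilised with 0.1% Triton X100. EdU click-labelled with AF488. Blocked in 3% BSA, then anti-pHH3 (S10) 1:250 and AF647 secondary with Hoechst. S and M phases scored by automated imaging cell-cycle module.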

The test system of data set [10] is MDA-MB-231. The data set is described as follows: Cell cycle arrest in human MDA-MB-231 cells assessed as accumulation at M phase at 25 uM after 72 hrs by pHH3 detection-based fluorescence microscopic method. It counts as functional. The gist of the method: as §4
The subject of data set [11] is MDA-MB-231. The data set is described as follows: Cytotoxicity against human MDA-MB-231 cells at 20 uM after 3 days by DAPI staining-based fluorescence microscopic method relative to control. In kind it is functional.
The test system of data set [12] is HCC38. The data set is described as follows: Cytotoxicity against human HCC38 cells at 20 uM after 3 days by DAPI staining-based fluorescence microscopic method relative to control. It counts as functional.
The test system of data set [13] is MDA-MB-231. The data set can be described thus: Induction of reactive oxygen species generation in human MDA-MB-231 cells at 6 uM after 3 hrs by H2DCFDA dye-based fluorescence microscopic method relative to control. It counts as functional. The gist of the method: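 Exposed 3 or 24 h to 6 μM, with or without 3 mM N-acetyl-L-cysteine. Cells then loaded with 10 μM H2DCFDA for 30 min at 37 °C, washed with PBS, and fluorescence intensity read by automated fluorescence microscopy.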

Data set [14] relates to Hs-578T. The data set can be described thus: Cytotoxicity against human Hs 578T cells at 20 uM after 3 days by DAPI staining-based fluorescence microscopic method relative to control. It counts as functional.
Data set [15] relates to MDA-MB-231. The data set is described as follows: Antiproliferative activity against human MDA-MB-231 cells after 3 days by DAPI staining-based fluorescence microscopic method. In kind it is functional, cell-based. The note with it: MDA-MB-231, 72 h. Put shortly: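 Fixed in 3.7% formaldehyde, nuclei stained with 0.4 μg mL–1 DAPI, counted by automated fluorescence microscopy. Proliferation normalised to 0.5% DMSO and to 24 h cell count; IC50 from dose response.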

The test system of data set [16] is MDA-MB-231. The data set can be described thus: Induction of necrosis in human MDA-MB-231 cells at 40 uM after 24 hrs by acridine orange/ethidium bromide staining-based flow cytometric method. In kind it is functional, cell-based. A general note: In flow cytometry, cells or beads pass a laser one at a time.
In data set [17] the test system is MCF7. The data set can be described thus: Cytotoxicity against human MCF7 cells at 20 uM after 3 days by DAPI staining-based fluorescence microscopic method relative to control. It counts as functional.
In the next data set the test system is SK-BR-3. The data set is described as follows: Cytotoxicity against human SKBR3 cells at 20 uM after 3 days by DAPI staining-based fluorescence microscopic method relative to control. It counts as functional.
Data set [18] concerns T47D. The data set can be described thus: Cytotoxicity against human T47D cells at 20 uM after 3 days by DAPI staining-based fluorescence microscopic method relative to control. It counts as functional.
The test system of data set [19] is MCF7. The data set is described as follows: Cytotoxicity against human MCF7 cells at 0.5 uM after 3 days by DAPI staining-based fluorescence microscopic method relative to control. It counts as functional. The note with it: in the assay text read “at 1 uM” for “at 0.5 uM”. Put shortly: as §1
Data set [20] relates to MDA-MB-231. The data set is described as follows: Cytotoxicity against human MDA-MB-231 cells at 0.5 uM after 3 days by DAPI staining-based fluorescence microscopic method relative to control. It counts as functional. The note with it: in the assay text read “at 1 uM” for “at 0.5 uM”. The gist of the method:
as §1

In the next data set the test system is HMEC. The data set is described as follows: Cytotoxicity against immortalized HMEC at 0.5 uM after 3 days by DAPI staining-based fluorescence microscopic method relative to control. It counts as cell-based. The note with it: human, 72 h, 1 µM, in the assay text read “at 1 uM” for “at 0.5 uM”. Put shortly: as §1
The test system of data set [21] is MDA-MB-468. The data set can be described thus: Cytotoxicity against human MDA-MB-468 cells at 0.5 uM after 3 days by DAPI staining-based fluorescence microscopic method relative to control. It counts as functional. To be noted: in the assay text read “at 1 uM” for “at 0.5 uM”. The gist of the method: as §1
Data set [22] concerns HCC38. The data set is described as follows: Cytotoxicity against human HCC38 cells at 0.5 uM after 3 days by DAPI staining-based fluorescence microscopic method relative to control. The note with it: in the assay text read “at 1 uM” for “at 0.5 uM”. It counts as functional. Put shortly: as §1
The test system of data set [23] is T47D. The data set is described as follows: Cytotoxicity against human T47D cells at 0.5 uM after 3 days by DAPI staining-based fluorescence microscopic method relative to control. It counts as functional. To be noted: in the assay text read “at 1 uM” for “at 0.5 uM”. The gist of the method:
as §1

The subject of data set [24] is Hs-578T. The data set is described as follows: Cytotoxicity against human Hs 578T cells at 0.5 uM after 3 days by DAPI staining-based fluorescence microscopic method relative to control. In kind it is functional. The note with it: in the assay text read “at 1 uM” for “at 0.5 uM”. Put shortly:
as §1

The test system of data set [25] is BT-549. The data set can be described thus: Cytotoxicity against human BT549 cells at 0.5 uM after 3 days by DAPI staining-based fluorescence microscopic method relative to control. It counts as functional. The note with it: in the assay text read “at 1 uM” for “at 0.5 uM”. Put shortly: as §1

One may read the pIC50 as the negative decadic logarithm of the IC50, by convention in mol/L. A low value points to a high IC50.

The compound `COc1cc(/C=C/C(=O)N2C=CC(=O)CC2)cc(OC)c1OC` gave an Activity in the data set on MDA-MB-231 [1] of 50%.

As to `COc1cc(/C=C/C(=O)N2CCCCC2)cc(OC)c1O`, the result with MDA-MB-231 [2], with MDA-MB-231 [3], in the data set with MDA-MB-231 [4], in the data set on MDA-MB-231 [5] and in the data set with MDA-MB-231 [6] was inactive.

Regarding `COc1cc(CCC(=O)N2C=CC(=O)CC2)cc(OC)c1OC`, in the data set with MDA-MB-231 [1], the result was inactive.

In the case of `COc1cc(/C=C/C(=O)N2CCC(=O)CC2)cc(OC)c1O`, the Activity entry in the data set on MDA-MB-468 [7] is on record as “>=15 - 80%”; in the data set on BT-549 [8], “>=15 - 80%”; in the data set on MDA-MB-231 [11], 60%; with HCC38 [12], “>=15 - 80%”; in the data set with MDA-MB-231 [13], 20%; with Hs-578T [14] it was “>=15 - 80%”. Also, the Activity result in the data set on MCF7 [17], in the data set on SK-BR-3 and in the data set on T47D [18] was “>=15 - 80%” each time. Further, the result with MDA-MB-231 [2], in the data set with MDA-MB-231 [4] and with MDA-MB-231 [16] was Active. For the same compound, the outcome with MDA-MB-231 [9] and with MDA-MB-231 [10] was inactive. The pIC50 in the data set on MDA-MB-231 [15] was 5.18.

As to `COc1cccc2c1C(=O)c1c(O)c3c(c(O)c1C2=O)C[C@@](O)(C(=O)CO)C[C@@H]3O[C@H]1C[C@H](N)[C@H](O)[C@H](C)O1` [DOXORUBICIN], the Activity with MCF7 [19] is given as 0.2 - 50%; in the data set with MDA-MB-231 [20] it was 0.2 - 50%; with HMEC, 23.9%; in the data set with MDA-MB-468 [21], 0.2 - 50%; in the data set on HCC38 [22], 0.2 - 50%; in the data set on T47D [23], 0.2 - 50%. The Activity in the data set on Hs-578T [24] and with BT-549 [25] was 0.2 - 50% each time.

In the data set with MDA-MB-231 [1], `O=C1C=CN(C(=O)/C=C/c2ccccc2)CC1` registered an Activity of 50%.
